T cruzi growth-1: T. cruzi proliferation inhibition. T. cruzi beta-gal in NIH3T3, GalScreen luminescence, 90 h. 5.9% of 77,000 active. inhibition, % at 8.34 µM;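 active means mean inhibition above about 93%, with at least 55% of replicates each passing it, limit read from the data, passing the limit was not always enough; inconclusive means only one of those two conditions holds; inactive means neither condition holds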
KDM4C inh: KDM4C (human) demethylase inhibition; Q9H3R0; 0.15% of 96,000 active; AID 720574; GST-KDM4C 2-372, H3K9me3 peptide, LANCE TR-FRET; inhibition, % at 12.5 µM;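 active means mean replicate inhibition above about 25%, with at least 55% of replicates also reaching it, limit read from the data, passing the limit was not always enough; inconclusive means only one of those two conditions met; inactive means neither condition met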
Target sequence (Q9H3R0 2-372 limits assumed): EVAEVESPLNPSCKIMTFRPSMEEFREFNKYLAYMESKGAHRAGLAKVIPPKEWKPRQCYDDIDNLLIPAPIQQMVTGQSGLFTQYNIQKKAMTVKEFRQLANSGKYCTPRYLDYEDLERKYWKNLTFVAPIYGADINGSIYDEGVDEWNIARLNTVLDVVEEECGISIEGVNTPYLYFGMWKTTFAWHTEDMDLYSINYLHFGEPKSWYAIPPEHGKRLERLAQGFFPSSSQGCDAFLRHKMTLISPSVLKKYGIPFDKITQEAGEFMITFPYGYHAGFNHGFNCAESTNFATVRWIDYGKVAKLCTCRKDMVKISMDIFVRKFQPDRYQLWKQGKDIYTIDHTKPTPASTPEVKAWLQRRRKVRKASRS
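System: N-terminal GST-fused human GASC-1 (KDM4C) fragment, residues 2-372 / Amount: 10 nM GST-KDM4C in enzyme reaction / Also added: H3K9me3 peptide with Fe(II)/2OG / Times: 30 min demethylation and 1 h detection at room temperature / Signal: LANCE TR-FRET / Read-out basis: Fall in 671/618 emission ratio as inhibition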
IDH1 mut inh: inhibitors of human IDH1 R132H; IDH1 R132H reductase, diaphorase/resazurin fluorescence, 60 min; inhibition, % at 10 µM; 0.18% of 70,000 active; AID 624101; in the data active means inhibition above about 34%; inconclusive means no clear call, values can overlap the other calls; inactive means below about 11%;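 further: 0% = DMSO and 100% = no enzyme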
T cruzi growth-2: Trypanosoma cruzi proliferation inhibition | shares compounds with T cruzi growth-1 | T. cruzi beta-gal in NIH3T3, GalScreen luminescence, 90 h | inhibition, % at 8.35 µM | 72% of 5,600 active | AID 651739;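 active means mean replicate inhibition above about 95% and at least 55% of replicates individually reaching it, limit read from the data; inconclusive means only one of the two criteria is met; inactive means neither criterion is met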
T cruzi growth-3: inhibitors of T. cruzi proliferation; T. cruzi beta-gal in NIH3T3, GalScreen luminescence, 90 h; inhibition, % at 2.09 µM; shares compounds with T cruzi growth-1; 21% of 5,600 active; AID 651740;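 active means mean inhibition above about 95%, with at least 55% of replicates also reaching it, limit read from the data; inconclusive means meets just one of the two conditions; inactive means meets neither condition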;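 further: plate controls were neutral control median for no effect and positive control median for full effect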
3T3 cytotox: NIH/3T3 (mouse) viability loss; shares compounds with T cruzi growth-1; NIH/3T3 viability, CellTiter-Glo ATP luminescence, 90 h; cytotoxicity (signal decrease), % at 8.35 µM; 14% of 5,600 active;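 active means mean signal decrease across replicates above about 35% based on untreated-well scatter, with enough replicates individually passing, limit read from the data; inconclusive means no rule stated though some were filed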;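 further: 0% = median of neutral control wells and 100% = median of positive control wells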
3T3 cytotox 2: NIH/3T3 (mouse) viability loss; NIH/3T3 viability, CellTiter-Glo ATP luminescence, 90 h; AID 651744; 56% of 5,600 active; shares compounds with T cruzi growth-1; inhibition, % at 24.9 µM;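 active means mean loss of cell viability signal at or above a set limit, and enough replicates individually reaching it; inconclusive means meets only the mean limit or only the replicate share; inactive means meets neither condition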;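 further: 0% = median of neutral control wells and 100% = median of positive control wells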
* = called active by the depositor; u = inconclusive; x = no result given. The entries come from a sample that favours hits as a whole.

SMILES	T cruzi growth-1	KDM4C inh	IDH1 mut inh	T cruzi growth-2	T cruzi growth-3	3T3 cytotox	3T3 cytotox 2
COc1ccc(S(=O)(=O)N(C)C[C@@H]2Oc3cc(C#CC4CCCC4)ccc3S(=O)(=O)N([C@H](C)CO)C[C@H]2C)cc1	13	1	0	x	x	x	x
COc1ccc(S(=O)(=O)N(C)CC(=O)Nc2cc([N+](=O)[O-])ccc2C)cc1C	x	x	0	x	x	x	x
C=CCn1c(CSc2nc(N)cc(N)n2)n[nH]c1=S	x	x	1	x	x	x	x
C[C@H](O)C#Cc1ccc2c(c1)O[C@@H](CN(C)Cc1ccc(-c3ccccc3)cc1)[C@@H](C)CN([C@@H](C)CO)S2(=O)=O	86	-2	0	x	x	x	x
CCN(CC(=O)Nc1cccc(Cl)c1C)S(=O)(=O)c1ccc(F)cc1	x	x	-1	x	x	x	x
C[C@H]1CN([C@@H](C)CO)S(=O)(=O)c2ccc(C#CCN(C)C)cc2O[C@H]1CN(C)C(=O)C1CC1	89	3	x	x	x	x	x
CC(C)C#Cc1ccc2c(c1)O[C@H](CN(C)C(=O)C1CCC1)[C@@H](C)CN([C@H](C)CO)S2(=O)=O	113*	-1	-5	98*	75	24	28*
COc1cccc(NC(=O)COc2ccccc2C(=O)Nc2c(C)cccc2C)c1	x	x	0	x	x	x	x
CC(C)NC(=O)Nc1cccc2c1O[C@H](CN(C)Cc1ccc(Oc3ccccc3)cc1)[C@@H](C)CN([C@@H](C)CO)C2=O	u	-1	1	100*	83	-15	104*
CC=Cc1ccc2n(c1=O)C[C@@H]1[C@@H](CO)[C@H](C(=O)Nc3ccc(-c4ccccc4)cc3)[C@H]2N1C(=O)CC (mixture of isomers)	135*	-3	x	103*	13	24	48*
CN(C)CC(=O)N1CCCCN2[C@@H](CO)[C@@H](c3ccc(-c4cncnc4)cc3)[C@@H]2C1	9	2	x	x	x	x	x
O=C(C1CC1)N1CC[C@@H]2[C@H]1c1cc(-c3cccc(F)c3)ccc1N[C@@H]2CO	115*	4	x	105*	103*	4	28*
O=C(O)CNC(=O)CN1C(=O)c2ccccc2C1=O	x	x	4	x	x	x	x
C[C@@H]1CN([C@H](C)CO)S(=O)(=O)c2ccc(C#CC3CC3)cc2O[C@@H]1CN(C)C(=O)c1ccccc1	u	-2	0	106*	63	33	51*
OC[C@@H]1[C@@H](c2ccc(-c3ccccc3F)cc2)[C@H]2CN(Cc3cccnc3)CCCCN12	97*	-1	x	76	38	u	97*
CCN1CCOC(CC(=O)Nc2cc(OC)cc(OC)c2)C1=O (configuration not stated)	x	x	0	x	x	x	x
NC(=O)c1c(NC(=O)COc2cccc(C(F)(F)F)c2)sc2c1CCC2	x	x	0	x	x	x	x
CC(C)(CCO[C@@H]1O[C@H](CO[C@@H]2OC[C@@H](O)[C@H](O)[C@H]2O)[C@@H](O)[C@H](O)[C@H]1O)C[C@@H]1C(C(=O)O)=CC[C@]2(C(=O)O)C1=CCC1[C@@]3(C)CC[C@H](O[C@@H]4O[C@H](CO[C@@H]5O[C@H](CO)[C@@H](O)[C@H](O)[C@H]5O)[C@@H](O)[C@H](O)[C@H]4O)C(C)(C)C3CC[C@]12C (some centres not stated)	x	x	4	x	x	x	x
CCC(=O)N1CCCCN2[C@H](C1)[C@H](c1ccc(C#Cc3ccccc3F)cc1)[C@@H]2CO	u	-1	x	74	29	40*	95*
C[C@@H]1CCCCO[C@H](CN(C)C(=O)Cc2ccccc2)[C@H](C)CN([C@@H](C)CO)C(=O)c2cc(NC(=O)Nc3cccc4ccccc34)ccc2O1	101*	-2	x	105*	57	-37	2
Cc1ccc2c(C)c(C(=O)Nc3sc4c(c3C(=O)NCc3cccnc3)CCCC4)oc2c1	x	x	0	x	x	x	x
